UHRF1 binding: UHRF1 methyl-DNA binding inhibition; Q96T88; UHRF1 binding to methylated oligo, TR-FRET; inhibition, % at 4.4 µM; 0.75% of 370,000 active; AID 687016; in the data active means inhibition above about 21%;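 further: UHRF1 SRA domain binding a hemimethylated CpG hairpin DNA probe; 0% = median of test compound wells and 100% = reference inhibitor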
Beta2AR agonist: human beta-2 adrenergic receptor agonism by FAP. 0.43% of 340,000 active. AID 504454. Am2.2-beta2AR cells, FAP receptor internalization, flow cytometry. response, % (concentration not given with the values). P07550;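 active means response above a set limit, near 3 SD of response in nonfluorescent compounds, cut at about 42% in these data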
Target sequence (P07550 whole entry, looked up): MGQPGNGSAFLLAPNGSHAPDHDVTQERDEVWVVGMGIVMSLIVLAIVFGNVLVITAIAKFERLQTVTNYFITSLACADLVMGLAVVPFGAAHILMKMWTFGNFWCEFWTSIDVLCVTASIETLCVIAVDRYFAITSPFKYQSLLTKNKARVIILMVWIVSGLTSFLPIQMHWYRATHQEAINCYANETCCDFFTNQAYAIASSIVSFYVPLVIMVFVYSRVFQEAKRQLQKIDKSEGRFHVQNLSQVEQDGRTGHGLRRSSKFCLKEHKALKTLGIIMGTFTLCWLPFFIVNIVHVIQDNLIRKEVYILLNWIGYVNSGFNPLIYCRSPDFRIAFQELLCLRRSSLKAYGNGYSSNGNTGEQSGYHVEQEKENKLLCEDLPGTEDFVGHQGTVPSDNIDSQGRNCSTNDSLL
MBD2 inh: inhibitors of human MBD2 binding to methylated oligonucleotide | Q9UBB5 | TR-FRET | inhibition, % at 4.4 µM | 0.31% of 370,000 active; in the data active means inhibition above about 13%
Arrestin-AP2 inh: inhibitors of human beta-arrestin and AP2 interaction | FITC-arrestin peptide / GST-AP2 beads, flow cytometry; AP2 beta2 appendage carries R879A mutation | 0.31% of 340,000 active | AID 504490 | inhibition, % at 10 µM;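 active means inhibition above a set limit, near 3 SD of compounds lacking own fluorescence, cut at about 54% in these data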;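 further: plate controls were DMSO wells for no effect and 5 µM unlabelled arrestin peptide for full effect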
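Test system: GST-tagged AP2 beta2-adaptin appendage (R879A) on 4 µm glutathione beads; also added: fluorescein-tagged arrestin peptide at 50 nM final; timing: 12 min plus 1 h, RT; signal: flow cytometry, FL1 (488/535 nm); read-out: percent drop in bead-associated FITC signal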
ABHD5-PLIN5 inh: blocks binding of human ABHD5 to perilipin-5. inhibition, % at 4 µM. 0.78% of 360,000 active. Q00G26+Q8WTS1. Split G. princeps luciferase complementation, luminescence, 4 h. AID 602281;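 active means inhibition above the mean inhibition across every tested compound plus 3 SD, cut at about 22% in these data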;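 further: 0% = DMSO only wells and the 100% control is not disclosed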
Rin1-Abl PPI inh: human Rin1-Abl interaction inhibition; P00519+Q13671; TR-FRET Rin1/Abl binding, biochemical; inhibition, % at 7.35 µM; 0.4% of 360,000 active; AID 588664; in the data active means inhibition above about 5%, passing the limit was not always enough
ABHD5-PLIN5 conf: ABHD5-PLIN5 interaction inhibition, confirmed | shares compounds with ABHD5-PLIN5 inh | biochemical ABHD5-PLIN5 interaction, luminescence | inhibition, % at 4 µM | 67% of 2,200 active; in the data active means inhibition above about 23%;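 further: 0% = DMSO vehicle wells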
HNF4 counter: active in HNF4 split-luciferase counter-screen for ABHD5-PLIN5 inhibitors | shares compounds with ABHD5-PLIN5 inh | HNF4 dimerization, luminescence, biochemical | inhibition, % at 4 µM | 77% of 2,200 active | AID 651674;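 active means mean inhibition across replicate wells exceeding the computed hit threshold, cut at about 13% in these data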;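 further: light from luciferase halves that rejoin when HNF4 fusion proteins dimerize; 0% = DMSO only wells and the 100% control is not given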
Starred values were filed as active, the others as inactive; · = no result given. Most compounds without a hit are left out; they make up all but 2.5% or so of the library.

SMILES	UHRF1 binding	Beta2AR agonist	MBD2 inh	Arrestin-AP2 inh	ABHD5-PLIN5 inh	Rin1-Abl PPI inh	ABHD5-PLIN5 conf	HNF4 counter
CCOC(=O)[C@]12CCC=C1N(Cc1ccc(Cl)cc1Cl)C(=O)[C@H](CC(=O)NCc1cccc(C(F)(F)F)c1)C2	-1.5	·	-5.8	·	25.5*	·	20.9	0.8
C#CCN(C[C@@H]1[C@@H](OC(=O)NCc2ccc(OC)c(OC)c2)[C@@H](OC(=O)NCc2ccc(OC)c(OC)c2)Cn2c(=O)ccc(=O)n21)S(=O)(=O)c1ccc(C)cc1	3.2	·	3.7	·	45.9*	0.5	61.9*	20.9*
COc1ccc(NC(=S)N(CCCN2CCCC2)Cc2cccn2Cc2ccc(Cl)cc2)cc1Cl	-2.0	24.9	1.9	0.5	30.5*	-4.1	12.6	-9.9
CSc1ccc(Cl)c(C(=O)OCC(=O)NCc2ccco2)c1	2.9	-3.3	-0.3	19.4	34.2*	1.2	17.3	17.8*
CCN(CC#CCC1(O)c2ccccc2-c2ccccc21)CCO	19.0	7.4	6.9	0.4	0.0	2.1	·	·
Cc1ccc(C(C)C)cc1OCC(=O)N1CCN(C(=O)c2ccco2)CC1	1.3	-3.4	1.6	30.1	23.6*	-1.5	2.6	-1.9
C=CC(=O)N1C/C(=C/c2ccc(Cl)cc2)C(=O)/C(=C\c2ccc(Cl)cc2)C1	0.2	25.0	-3.2	-11.7	94.3*	3.5	104.1*	109.6*
O=C1/C(=C/c2cccs2)SC(=S)N1NS(=O)(=O)c1ccccc1	4.2	-0.4	-5.2	-6.4	-1.3	-0.6	·	·
Cc1ccc(-c2cc(C(=O)NN=Cc3ccc(F)cc3)[nH]n2)cc1C	0.2	·	3.4	·	·	·	·	·
CC(=O)OCC1=C(C(=O)O)N2C(=O)C(NC(=O)CCn3nc(C(F)(F)F)c(Br)c3C3CC3)C2SC1 (stereo not drawn)	-3.3	-3.8	-1.4	1.0	46.5*	0.7	42.0*	8.4
S=C(Nc1ccc(Cl)cc1)OC1CCC12CCC(c1ccccc1)CC2 (stereo not drawn)	-2.0	·	-2.8	·	·	·	·	·
O=C1NC(=O)/C(=C\c2ccc(N3CCOCC3)o2)N1	0.7	-5.3	1.0	6.4	68.0*	-0.2	41.7*	93.9*
O=C(Nc1ccc(F)cc1)OCc1cn(Cc2cccc(F)c2F)nn1	-1.3	·	0.8	·	·	·	·	·
COc1ccc(/C=C/C(=O)c2ccccc2)cc1Cn1nnc2ccccc21	-0.5	1.8	0.5	-22.6	30.8*	2.7	72.8*	65.8*
Cc1ccc(-n2nc(C)c(/C=N/NC(=O)c3cccnc3)c2Cl)cc1	15.5	-1.3	-3.4	-1.3	-4.6	1.0	·	·
O=C(Oc1ccccc1/C=C\C(=O)c1cc2ccccc2o1)c1ccccc1	-1.4	-6.8	-0.1	10.2	30.5*	2.0	98.7*	100.8*
O=C(CC1S/C(=N/N=C/c2c[nH]c3ccccc23)NC1=O)Nc1ccccc1 (stereo not drawn)	6.7	9.1	7.7	0.3	23.2*	-6.0	19.6	11.3
O=C1[C@H]2C[C@@]3(n4ccc5ccccc54)c4ccccc4N(S(=O)(=O)c4ccccc4)[C@H]3N2C(=O)CN1Cc1ccccc1	2.3	·	1.1	·	·	·	·	·
Cc1nn(-c2ccccc2)c2sc(C(=O)NCc3ccc(F)cc3)cc12	-1.5	·	1.9	·	·	·	·	·
CCNC(=O)CN(CCc1ccccc1)S(=O)(=O)c1ccc(OC)cc1	1.8	-0.1	4.0	0.9	1.6	-0.7	·	·
CCOc1ccccc1NC(=O)c1nc(S(=O)(=O)Cc2cccc(C)c2)ncc1Cl	0.5	18.4	-3.9	1.2	7.7	1.4	·	·
O=C(O)CC(O)(CC(=O)O)C(=O)O	1.1	0.2	-3.8	2.9	23.1*	1.4	80.4*	22.6*
O=C(N1CCCCC1)C1(S(=O)(=O)c2ccccc2)CC=CC1	3.2	3.7	2.2	0.1	32.8*	1.1	2.0	0.3
C=CCNc1oc(-c2cccc(Cl)c2)nc1C#N	-2.2	28.1	3.9	13.7	23.7*	-1.8	47.3*	41.4*
COc1cccc(/C=C2\CC3(OC(=O)c4ccco4)CCCN2C3)c1 (stereo not drawn)	-0.3	·	3.4	·	·	·	·	·
SMILES	UHRF1 binding	Beta2AR agonist	MBD2 inh	Arrestin-AP2 inh	ABHD5-PLIN5 inh	Rin1-Abl PPI inh	ABHD5-PLIN5 conf	HNF4 counter
O=S(=O)(c1ccccc1Br)N(Cc1cn(Cc2ccccc2)nn1)C1CC1	-0.5	·	4.8	·	·	·	·	·
O=C1C(=O)C(Cl)=C(Cl)C(Cl)=C1Cl	·	·	·	·	27.0*	7.0	51.4*	29.0*
O=C(c1ccccc1I)N1CCC(Oc2cccnc2)CC1	-1.7	·	1.4	·	·	·	·	·
Cc1cc(Cl)ccc1OCC(=O)N/N=C/c1ccc[nH]1	-1.0	·	-2.1	·	·	·	·	·
Cc1nn(C)c(C)c1NC(=O)c1cc2nc(-c3ccco3)cc(C(F)(F)F)n2n1	-3.4	-10.6	0.1	8.9	3.2	0.2	·	·
COc1cccc(CC2(CO)CCCN(Cc3ccc(-c4ccco4)cc3)C2)c1 (stereo not drawn)	-4.5	7.8	-0.8	4.8	23.9*	-2.1	22.4*	32.2*
COc1ccc(Cn2cc(CN3[C@@H](CC(C)C)COc4ccc(Cl)cc4S3(=O)=O)nn2)cc1	-4.2	·	-3.7	·	·	·	·	·
CCCC1CCC2(CC1)CCC2OC(=S)Nc1ccc(I)cc1 (stereo not drawn)	-0.5	·	-7.2	·	·	·	·	·
CN(CCO)c1cc(Sc2nc3ccccc3s2)c2nonc2c1[N+](=O)[O-]	-11.6	99.2*	-11.7	11.8	48.8*	-4.4	80.3*	114.2*
O=C(NCc1ccccc1)c1nc(S(=O)(=O)Cc2ccccc2)ncc1Cl	2.8	26.2	4.0	1.6	51.1*	1.3	88.6*	105.5*
Nc1ccccc1SSc1ccccc1N	3.2	1.1	2.4	-0.9	60.2*	2.7	88.4*	104.2*
O=C(/C=C/c1ccccc1)c1ccc(NC2=NCCCS2)cc1	-0.9	-1.9	1.4	-14.7	61.6*	2.8	72.1*	61.6*
CC[C@H](CCCCCC#N)CCC(=O)N(c1ccccc1)c1ccccc1	0.6	·	-0.5	·	·	·	·	·
C#CCN(C[C@@H]1[C@@H](OC(=O)NCC2CCCCC2)[C@@H](OC(=O)NCC2CCCCC2)Cn2c(=O)ccc(=O)n21)S(=O)(=O)c1ccc(C)cc1	-2.4	·	-7.4	·	41.8*	-3.3	57.2*	18.3*
COc1ccc(C23CC4CC(CC(C4)C2)C3)cc1C(=O)NCCN(C)C	0.4	27.1	-0.4	-2.7	4.9	2.4	·	·
COC(=O)CC1SC(=O)NC1=O (stereo not drawn)	9.2	-3.9	0.6	-1.3	39.2*	-5.4	0.1	0.6
CNc1ccc(/C=C2\COc3ccccc3C2=O)cc1[N+](=O)[O-]	-1.5	4.5	-3.1	32.0	2.9	-0.5	·	·
CN(C)CCOc1ccccc1Cc1ccccc1	-1.0	-1.3	-2.2	-3.3	34.6*	-1.9	73.4*	25.0*
